Reference: ChEMBL document CHEMBL3414452, “Synthesis and in vitro antiplasmodial evaluation of 7-chloroquinoline-chalcone and 7-chloroquinoline-ferrocenylchalcone conjugates” (Eur J Med Chem, 2015)

System: not listed separately
Test: Selectivity index, ratio of IC50 for human HeLa cells to IC50 for CQ-resistant Plasmodium falciparum W2
Format: toxicity, cell-based
Details: read-out: Ratio IC50
Procedure, shortened: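 Ratio of HeLa IC50 to W2 IC50. HeLa cells grown in DMEM with penicillin/streptomycin to 70% confluency, dosed from DMSO stocks, and incubated 24 h at 37 °C in CO2. Cells were then washed, trypsinized, stained with trypan blue for about 10 min at room temperature, and viable/dead cells counted by hemacytometer. IC50 fitted from counts.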

Compound	selectivity ratio
COc1ccc(/C=C/C(=O)c2ccc(OCC(=O)NCCCCCCNc3ccnc4cc(Cl)ccc34)cc2)cc1	1400
COc1ccc(C(=O)/C=C/c2ccc(OCC(=O)NCCCCCCNc3ccnc4cc(Cl)ccc34)cc2)cc1	1130

System: Plasmodium falciparum
Test: Antimalarial activity against CQ-resistant Plasmodium falciparum W2 assessed as parasite growth inhibition after 48 hrs by YOYO-1 dye based flow cytometry
Format: functional, organism-based
Details: W2, 48 h
Procedure, shortened: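 W2 strain cultured in RPMI-1640 with 10% human serum, sorbitol-synchronized (5%). Ring-stage microcultures exposed to a range of compound concentrations (DMSO ≤0.1% final; 0.1% DMSO controls) for 48 h. Fixed 48 h in 1% formaldehyde/PBS pH 7.4 at room temperature, stained with 1 nM YOYO-1 in 0.1% Triton X-100/PBS, and parasitemia read by flow cytometry. IC50 from nonlinear fit of duplicate experiments.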

Compound	IC50 [nM]
COc1ccc(/C=C/C(=O)c2ccc(OCC(=O)NCCCCCCNc3ccnc4cc(Cl)ccc34)cc2)cc1	17.8
O=Cc1ccc(OCC(=O)NCCCCNc2ccnc3cc(Cl)ccc23)cc1	444
O=C(COc1ccc(C(=O)/C=C/c2ccccc2)cc1)NCCCCNc1ccnc2cc(Cl)ccc12	398
CC(=O)c1ccc(OCC(=O)NCCCCNc2ccnc3cc(Cl)ccc23)cc1	148
O=Cc1ccc(OCC(=O)NCCCCCCNc2ccnc3cc(Cl)ccc23)cc1	875
COc1ccc(C(=O)/C=C/c2ccc(OCC(=O)NCCCCNc3ccnc4cc(Cl)ccc34)cc2)cc1	63
O=Cc1ccc(OCC(=O)NCCCNc2ccnc3cc(Cl)ccc23)cc1	73.4
O=Cc1ccc(OCC(=O)NCCNc2ccnc3cc(Cl)ccc23)cc1	419
CC(=O)c1ccc(OCC(=O)NCCCNc2ccnc3cc(Cl)ccc23)cc1	173
O=C(O)COc1ccc(/C=C/C(=O)c2ccccc2)cc1	> 10000
C[C@@H]1CC[C@H]2[C@@H](C)C(=O)O[C@@H]3O[C@@]4(C)CC[C@@H]1[C@]32OO4 [ARTEMISININ]	6.5
CC(=O)c1ccc(OCC(=O)NCCCCCCNc2ccnc3cc(Cl)ccc23)cc1	71.1
COc1ccc(/C=C/C(=O)c2ccc(OCC(=O)NCCCNc3ccnc4cc(Cl)ccc34)cc2)cc1	50.5
O=C(COc1ccc(C(=O)/C=C/c2ccccc2)cc1)NCCCNc1ccnc2cc(Cl)ccc12	46.3
COc1ccc(C(=O)/C=C/c2ccc(OCC(=O)NCCCNc3ccnc4cc(Cl)ccc34)cc2)cc1	221
COc1ccc(/C=C/C(=O)c2ccc(OCC(=O)NCCCCNc3ccnc4cc(Cl)ccc34)cc2)cc1	170
COc1ccc(C(=O)/C=C/c2ccc(OCC(=O)O)cc2)cc1	> 10000
COc1ccc(C(=O)/C=C/c2ccc(OCC(=O)NCCNc3ccnc4cc(Cl)ccc34)cc2)cc1	379
O=C(O)COc1ccc(C(=O)/C=C/c2ccccc2)cc1	> 10000
COc1ccc(/C=C/C(=O)c2ccc(OCC(=O)NCCNc3ccnc4cc(Cl)ccc34)cc2)cc1	2740
O=C(COc1ccc(/C=C/C(=O)c2ccccc2)cc1)NCCCCNc1ccnc2cc(Cl)ccc12	139
O=C(COc1ccc(/C=C/C(=O)c2ccccc2)cc1)NCCNc1ccnc2cc(Cl)ccc12	905
CC(=O)c1ccc(OCC(=O)NCCNc2ccnc3cc(Cl)ccc23)cc1	558
COc1ccc(/C=C/C(=O)c2ccc(OCC(=O)O)cc2)cc1	> 10000
O=C(COc1ccc(/C=C/C(=O)c2ccccc2)cc1)NCCCNc1ccnc2cc(Cl)ccc12	109
COc1ccc(C(=O)/C=C/c2ccc(OCC(=O)NCCCCCCNc3ccnc4cc(Cl)ccc34)cc2)cc1	35.4
O=C(COc1ccc(C(=O)/C=C/c2ccccc2)cc1)NCCCCCCNc1ccnc2cc(Cl)ccc12	4070
O=C(COc1ccc(C(=O)/C=C/c2ccccc2)cc1)NCCNc1ccnc2cc(Cl)ccc12	840

System: HeLa
Test: Cytotoxicity against human HeLa cells after 24 hrs by trypan blue dye exclusion assay
Format: cell-based
Details: not given
Procedure, shortened: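 HeLa cells grown in DMEM with penicillin/streptomycin. Compound from DMSO stock was added once cultures reached 70% confluency, then incubated 24 h at 37 °C under CO₂. Cells were PBS-washed, detached with 0.25% trypsin for 5 min, and resuspended in PBS. Trypan blue was added for about 10 min at room temperature. Viable and dead cells were counted by hemacytometer, and IC₅₀ derived.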

Compound	IC50 [nM]
COc1ccc(/C=C/C(=O)c2ccc(OCC(=O)NCCCCCCNc3ccnc4cc(Cl)ccc34)cc2)cc1	25000
COc1ccc(C(=O)/C=C/c2ccc(OCC(=O)NCCCCCCNc3ccnc4cc(Cl)ccc34)cc2)cc1	40000
